# Measured values: ChEMBL document CHEMBL3608251, “Probing the 'bipolar' nature of the carbonic anhydrase active site: aromatic sulfonamides containing 1,3-oxazol-5-yl moiety as picomolar inhibitors of cytosolic CA I and CA II isoforms” (Eur J Med Chem, 2015)
# Legend:
# Carbonic anhydrase 1 = Carbonic anhydrase 1 (Homo sapiens, UniProt P00915); assay: Inhibition of human recombinant carbonic anhydrase 1 preincubated for 15 mins by stopped flow CO2 hydration method
# In short: (§1)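 Stopped-flow assay of CO2 hydration by in-house recombinant CA isoforms. Phenol red 0.2 mM read at 557 nm, in 20 mM Tris pH 8.3 with 20 mM Na2SO4 for constant ionic strength. CO2 1.7–17 mM; initial rates over 10–100 s, uncatalyzed rate subtracted. Inhibitor diluted in buffer down to 0.005 nM and preincubated with enzyme 15 min at room temperature. Ki by non-linear least squares with Cheng-Prusoff, mean of ≥3 determinations.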
# Carbonic anhydrase 2 = Carbonic anhydrase 2 (Homo sapiens, UniProt P00918); assay: Inhibition of human recombinant carbonic anhydrase 2 preincubated for 15 mins by stopped flow CO2 hydration method
# Carbonic anhydrase 12 = Carbonic anhydrase 12 (Homo sapiens, UniProt O43570); assay: Inhibition of human recombinant carbonic anhydrase 12 preincubated for 15 mins by stopped flow CO2 hydration method; in short: as §1
# Homo sapiens [1] = species: Homo sapiens; assay: Selectivity ratio of Ki for human recombinant carbonic anhydrase 2 to Ki for human recombinant carbonic anhydrase 1
# Carbonic anhydrase 9 = Carbonic anhydrase 9 (Homo sapiens, UniProt Q16790); assay: Inhibition of human recombinant carbonic anhydrase 9 preincubated for 15 mins by stopped flow CO2 hydration method; in short: as §1
# Homo sapiens [2] = species: Homo sapiens; assay: Selectivity ratio of Ki for human recombinant carbonic anhydrase 2 to Ki for human recombinant carbonic anhydrase 12
# Homo sapiens [3] = species: Homo sapiens; assay: Selectivity ratio of Ki for human recombinant carbonic anhydrase 1 to Ki for human recombinant carbonic anhydrase 2
# Homo sapiens [4] = species: Homo sapiens; assay: Selectivity ratio of Ki for human recombinant carbonic anhydrase 9 to Ki for human recombinant carbonic anhydrase 2
# Homo sapiens [5] = species: Homo sapiens; assay: Selectivity ratio of Ki for human recombinant carbonic anhydrase 12 to Ki for human recombinant carbonic anhydrase 2
# Sequence of Carbonic anhydrase 1 (P00915 whole entry, canonical isoform): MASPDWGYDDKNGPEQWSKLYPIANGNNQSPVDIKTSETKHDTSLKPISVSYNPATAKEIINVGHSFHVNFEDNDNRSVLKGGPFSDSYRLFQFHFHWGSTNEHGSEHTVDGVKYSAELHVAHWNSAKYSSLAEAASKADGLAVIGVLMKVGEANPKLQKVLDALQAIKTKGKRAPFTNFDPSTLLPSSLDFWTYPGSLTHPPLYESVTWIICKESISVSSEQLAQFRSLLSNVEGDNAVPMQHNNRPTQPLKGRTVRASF
# Sequence of Carbonic anhydrase 12 (O43570 whole entry): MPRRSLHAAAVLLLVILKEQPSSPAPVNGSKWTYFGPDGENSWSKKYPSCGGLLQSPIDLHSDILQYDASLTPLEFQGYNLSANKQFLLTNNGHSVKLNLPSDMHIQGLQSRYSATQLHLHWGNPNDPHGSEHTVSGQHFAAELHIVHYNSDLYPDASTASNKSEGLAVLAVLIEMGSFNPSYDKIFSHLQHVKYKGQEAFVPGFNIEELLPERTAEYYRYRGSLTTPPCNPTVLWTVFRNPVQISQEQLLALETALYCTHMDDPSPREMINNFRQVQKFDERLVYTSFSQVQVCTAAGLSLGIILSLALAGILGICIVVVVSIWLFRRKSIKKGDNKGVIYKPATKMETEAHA
SMILES,Ki (Carbonic anhydrase 1) [nM],Ki (Carbonic anhydrase 2) [nM],Ki (Carbonic anhydrase 12) [nM],Ratio Ki (Homo sapiens [1]),Ki (Carbonic anhydrase 9) [nM],Ratio Ki (Homo sapiens [2]),Ratio Ki (Homo sapiens [3]),Ratio Ki (Homo sapiens [4]),Ratio Ki (Homo sapiens [5])
NS(=O)(=O)c1ccc(-c2cnc(C3CCC3)o2)s1,36.8,0.01,5.1,1000,–,–,–,–,–
Cc1ncc(-c2ccc(S(N)(=O)=O)s2)o1,141,6.3,9.4,1000,10.5,–,–,–,–
COc1ccc(-c2cnc(C3CC3)o2)cc1S(N)(=O)=O,> 10000,8860,7960,> 100000,438,> 100000,–,–,–
NS(=O)(=O)c1ccc(-c2cnc(C(=O)N3CCCC3)o2)s1,41.9,0.01,6.7,1000,18.7,–,–,–,–
COc1ccc(-c2cnc(C(=O)N3CCOCC3)o2)cc1S(N)(=O)=O,> 10000,0.05,> 10000,> 100000,4.5,> 100000,–,–,–
Cc1ccc(-c2cnc(C3CCC3)o2)cc1S(N)(=O)=O,231,283,1390,> 100000,285,> 100000,–,–,–
NS(=O)(=O)c1ccc(-c2cnc(C(=O)N3CCOCC3)o2)cc1,0.01,0.008,6.9,–,1.6,–,–,–,–
Cc1ccc(-c2cnc(C3CC3)o2)cc1S(N)(=O)=O,289,63.9,381,> 100000,–,> 100000,–,–,–
NS(=O)(=O)c1cc(-c2cnc(C3CCC3)o2)cs1,9,0.01,6.6,1000,25.9,–,–,–,–
NS(=O)(=O)c1ccc(-c2cnc(C(=O)N3CCCC3)o2)cc1,0.01,0.009,42.3,–,1.7,–,–,–,–
Cc1ncc(-c2csc(S(N)(=O)=O)c2)o1,0.05,0.01,3.6,1000,26.3,–,–,–,–
Cc1ncc(-c2ccc(C)c(S(N)(=O)=O)c2)o1,45.4,7.1,245,> 100000,274,> 100000,–,–,–
COc1ccc(-c2cnc(C)o2)cc1S(N)(=O)=O,> 10000,4420,3540,> 100000,276,> 100000,–,–,–
NS(=O)(=O)c1ccc(-c2cnc(C3CCC3)o2)cc1,55.3,0.02,8.7,–,–,–,100,100,100
NS(=O)(=O)c1ccc(-c2cnc(C3CC3)o2)s1,130,4.8,9.2,1000,122,–,–,–,–
NS(=O)(=O)c1ccc(-c2cnc(C3CC3)o2)cc1,4.8,0.01,6.2,–,3.2,–,100,100,100
Cc1ccc(-c2cnc(C(=O)N3CCOCC3)o2)cc1S(N)(=O)=O,58.6,0.28,557,> 100000,3.7,> 100000,–,–,–
NS(=O)(=O)c1cc(-c2cnc(C(=O)N3CCOCC3)o2)cs1,0.09,0.03,9.2,1000,–,–,–,–,–
NS(=O)(=O)c1cc(-c2cnc(C(=O)N3CCCC3)o2)cs1,79.9,0.02,64.4,1000,15.2,–,–,–,–
Cc1ncc(-c2ccc(S(N)(=O)=O)cc2)o1,96.3,–,8.5,–,23.1,–,–,–,–
COc1ccc(-c2cnc(C(=O)N3CCCC3)o2)cc1S(N)(=O)=O,> 10000,0.01,8570,> 100000,4.1,> 100000,–,–,–
NS(=O)(=O)c1cc(-c2cnc(C3CC3)o2)cs1,22,2.5,8.7,1000,–,–,–,–,–
NS(=O)(=O)c1ccc(-c2cnc(C(=O)N3CCOCC3)o2)s1,22.5,–,30.3,–,36.4,–,–,–,–
Cc1ccc(-c2cnc(C(=O)N3CCCC3)o2)cc1S(N)(=O)=O,8.5,0.01,2790,> 100000,42.5,> 100000,–,–,–
COc1ccc(-c2cnc(C3CCC3)o2)cc1S(N)(=O)=O,6110,58.2,62.8,> 100000,–,> 100000,–,–,–
